# ADAM17 inh = ADAM17 inhibition, QFRET primary screen. inhibition, % at 6.95 µM. AID 720648. actives 0.83% (n = 370,000). recombinant ADAM17, EDANS/DABCYL FRET peptide cleavage;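 active = inhibition above the mean of compounds lying between control limits plus 3 SD, set per campaign, cut at about 8.5% in these data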;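 note: 0% = DMSO-only wells as the low control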
# NR2E3 ag-1 = NR2E3 (human) agonism | GST-NR2E3/biotin-RetCOR TR-FRET, 1536-well | inhibition of corepressor binding, % at 4.78 µM | actives 0.12% (n = 320,000);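 active = percent inhibition above the cutoff of mean plus 3 SD of all tested compounds, set per screening campaign, cut at about 20% in these data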;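 note: 0% = DMSO wells and 100% = biotin wells as full block of FRET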
#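 Material – GST-tagged NR2E3 plus biotinylated RetCOR corepressor · Quantity – NR2E3 fusion 1.35 nM · Times – 5 h incubation at 4 °C · Medium – pH 7.5 Tris-based buffer · Technique – TR-FRET, Eu(K)-anti-GST donor, streptavidin-D2 acceptor, ex 340, em 617/671 nm · Benchmarks – high control biotin, low control 0.6% DMSO · Format – 1536-well plates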
# proKLK7 act = proKLK7 (human) activation, primary screen. activation, % at 7 µM. P49862. purified proKLK7, EDANS-DABCYL substrate fluorescence; 100% is mature enzyme control, 0% vehicle. actives 0.9% (n = 370,000);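 active = activation above the mean of all tested compounds plus 3 SD, computed per campaign excluding outliers beyond control limits, cut at about 13% in these data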
# Target sequence (P49862 whole entry, looked up): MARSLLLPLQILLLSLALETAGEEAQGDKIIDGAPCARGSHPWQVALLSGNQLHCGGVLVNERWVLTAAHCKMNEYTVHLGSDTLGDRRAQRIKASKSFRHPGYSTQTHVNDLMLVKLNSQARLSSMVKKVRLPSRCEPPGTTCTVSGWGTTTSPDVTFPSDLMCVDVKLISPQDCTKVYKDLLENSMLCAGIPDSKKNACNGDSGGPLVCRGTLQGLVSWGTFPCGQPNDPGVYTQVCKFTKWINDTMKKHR
# JMJD2C inh = human JMJD2C demethylase inhibition. Q9H3R0. GST-JMJD2C(1-420) H3K9me3 demethylation, DELFIA europium. inhibition, % at 2.35 µM. actives 0.069% (n = 330,000). AID 2099;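 active = more than half of a compound's replicate wells show inhibition beyond 50%, single wells judged on their own value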;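 note: signal counts dimethyl H3K9 product captured on neutravidin plate; 0% = median of DMSO wells and 100% = 0.3 times that DMSO median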
# Target sequence (Q9H3R0 1-420 limits assumed): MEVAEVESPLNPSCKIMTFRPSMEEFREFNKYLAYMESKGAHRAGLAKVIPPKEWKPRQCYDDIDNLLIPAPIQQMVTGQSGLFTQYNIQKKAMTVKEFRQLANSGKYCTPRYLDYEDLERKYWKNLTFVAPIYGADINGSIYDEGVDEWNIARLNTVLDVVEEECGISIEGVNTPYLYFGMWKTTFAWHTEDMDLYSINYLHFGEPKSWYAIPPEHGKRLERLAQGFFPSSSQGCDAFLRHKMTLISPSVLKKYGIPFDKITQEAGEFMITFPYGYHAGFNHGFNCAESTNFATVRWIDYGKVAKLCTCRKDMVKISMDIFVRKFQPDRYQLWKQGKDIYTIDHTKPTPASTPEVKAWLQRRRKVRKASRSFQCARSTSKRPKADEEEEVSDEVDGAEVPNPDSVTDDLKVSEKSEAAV
# ADAM10 inh = ADAM10 inhibition, QFRET primary screen; O14672; recombinant ADAM10, EDANS/DABCYL FRET peptide cleavage, 3 h; inhibition, % at 7 µM; actives 0.62% (n = 370,000); AID 720582;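 active = inhibition above a per-campaign cutoff equal to the mean of compounds falling between control-based bounds plus 3 SD, cut at about 20% in these data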;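 note: 0% = DMSO wells while the 100% control is not disclosed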
# NR2E3 ag-2 = activates human NR2E3 receptor | inhibition of corepressor binding, % at 3.98 µM | CHO-S Gal4-NCOR/VP16-NR2E3 two-hybrid, luciferase | Q9Y5X4 | actives 0.35% (n = 360,000);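 active = inhibition above the mean of all tested compounds plus 3 SD, cut at about 70% in these data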;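 note: 0% = DMSO with NR2E3 transfected cells and 100% = cells lacking NR2E3 construct; higher means lower luciferase signal from less NR2E3 corepressor binding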
# proKLK7 act conf = proKLK7 activation, confirmation; shares compounds with proKLK7 act; purified proKLK7, EDANS-DABCYL substrate fluorescence; scaled: vehicle 0, mature enzyme 100; activation, % at 7 µM; actives 68% (n = 3,200); AID 686949;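 active = activation, as change over the incubation, above the mean of all tested compounds plus 3 SD, cut at about 13% in these data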
# EDANS-DABCYL int = optically interferes with EDANS-DABCYL signal, flagging KLK7 hits | shares compounds with proKLK7 act | EDANS-DABCYL substrate fluorescence interference, no enzyme, 4 h; solvent 0%, active enzyme control 100% | activation, % at 7 µM | actives 80% (n = 3,200) | AID 686952;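 active = activation above the all-compound mean plus 3 SD, ignoring values outside control-based bounds, cut at about 4.8% in these data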;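 note: value is the 4 h activation minus the activation read at time zero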
# EDANS interf = optically interferes with EDANS-DABCYL fluorescence, kallikrein-7 activator counter-screen. shares compounds with proKLK7 act. EDANS-DABCYL peptide fluorescence interference, no enzyme. EC50, µM. actives 20% (n = 250);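 active = compounds that raise the fluorescence signal in this interference counterscreen, with EC50 at or below 10 µM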;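 note: intact quenched peptide substrate alone read at 355 nm excitation and 520 nm emission; signal is fluorescence gain from T0 to T4 after four hours at room temperature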
# Starred values were filed as active, the others as inactive; i = inactive; / = not tested or not shown; ! = a repeat was not active. The list is not random: actives were taken first. Their share in the collection is about 2.5%.
SMILES,ADAM17 inh,NR2E3 ag-1,proKLK7 act,JMJD2C inh,ADAM10 inh,NR2E3 ag-2,proKLK7 act conf,EDANS-DABCYL int,others
COc1ccccc1Oc1coc2c(CN3CCN(C)CC3)c(O)ccc2c1=O,-353.3,0.3,73.7*,7.0,i,-7.0,73.8*,77.6*,
COCCNC[C@@]12CO[C@H](c3ccc(Cl)cc3)N1[C@@H](c1ccc(Cl)cc1)SC2,5.2,/,/,/,12.9,/,/,/,
Cn1c(-c2ccc(C=O)s2)nc2ccccc21,-465.8,3.5,47.7*,4.5,i,-44.2,52.3*,55.6*,
Cc1ccccc1NC(=O)COC(=O)COc1ccc2ccc(=O)oc2c1,-87.3,/,13.6*,/,-349.1,-20.1,15.6*,-1.5,EDANS interf=i
CCOc1c2ccc(C(=O)NCc3ccc4c(c3)OCO4)cc2nn1CCOC,-210.0,3.0,13.1*,-1.4,i,16.0,-13.6,-19.2,
CC(=O)Nc1ccc(-c2nc3ccc(NC(C)=O)cc3o2)cc1,-350.2,1.8,32.9*,-5.6,i,-106.6,25.8*,15.8*,EDANS interf=>69.5
COCCCn1c(C(=O)N2CC(C)OC(C)C2)cc2c(=O)n3ccccc3nc21 (stereo unspecified),i,1.5,82.9*,-2.2,i,4.5,69.6*,71.2*,
CCN(CC)CCN1C(=O)c2ccccc2NC1c1ccc(N(C)C)cc1 (stereo unspecified),-162.6,-1.2,2.8,18.4,i,18.9,/,/,
COc1cc(C(=O)N(c2ccc(C)c(C)c2)C2C=CS(=O)(=O)C2)cc(OC)c1OC (stereo unspecified),-1.6,-0.5,0.1,40.9,0.0,-31.1,/,/,
CCOc1ccccc1NC(=O)COc1ccc2ccc(=O)oc2c1,-1.5,2.1,-0.6,-1.2,-14.3,-8.8,/,/,
c1ccc(-c2ccccc2OCCOCCN2CCOCC2)cc1,-1.1,-3.3,0.0,-0.1,-0.8,-7.4,/,/,
c1ccc(CCc2ccncc2)cc1,-1.1,0.0,-0.3,0.2,-10.6,-9.7,/,/,
O=S(=O)(NCCC1=CCCCC1)c1ccc(F)cc1,-1.5,2.0,0.3,-5.8,-15.3,-15.0,/,/,
CCn1nc(NC(=O)C(C)C)c2cc3cccc(C)c3nc21,-12.7,-1.0,62.4*,129.9,-13.5,42.2,-7.5,-6.5,
Cc1noc(/C=C/N(C)C)c1S(=O)(=O)N(C)Cc1ccc(F)cc1,-2.2,2.2,0.5,-3.4,-1.5,11.1,/,/,
CCN(CC)S(=O)(=O)c1ccc2c3c(cccc13)C(=O)N2,-129.7,-1.5,23.0*,0.6,i,-4.0,14.6*,20.6*,
CN(C)C=Nc1ccc2nc3c(cc2c1)[nH]c1ccccc13,i,-3.2,49.4*,8.5,i,-99.5,49.7*,40.9*,EDANS interf=>69.5
Cc1c(C2(O)CCCCC2)[nH]c2ccccc12,-4.9,/,0.6,/,-8.9,/,/,/,
Cc1ccc2nc3nc(NCC4CCCO4)c(C(=O)NC4CCCC4)cc3c(=O)n2c1 (stereo unspecified),i,0.3,24.5*,0.9,i,4.3,-3.0,-10.8,
CC(=O)Nc1ncnc2c1c(-c1ccc(Cl)cc1)nn2C(C)(C)C,-104.6,-1.9,13.4*,13.4,-363.4,7.6,1.3,0.3,
CCOCCCn1c(=NC(=O)c2cccnc2)c(C(=O)OCC)cc2c(=O)n3ccccc3nc21,i,-0.2,29.3*,-3.7,i,-12.8,2.9,4.5*!,
CCc1c(C2(O)CCCCC2)[nH]c2cnccc12,-285.8,2.5,70.0*,1.7,i,7.4,12.0,16.5*,
CCCCNC(=O)C[C@@H]1C(=O)N(Cc2ccc(OC)cc2)C2=CCN(C(=O)OC(C)(C)C)C[C@]21C(=O)OCC,-1.4,/,0.3,/,-0.1,/,/,/,
COC(=O)c1cc(NS(=O)(=O)c2ccc(N3CCCCC3)c([N+](=O)[O-])c2)cc(C(=O)OC)c1,5.9,0.8,-0.3,-0.2,17.9,5.1,/,/,
O=C(NC1CC1)c1ccc(C2SCC(=O)N2Cc2ccccc2)cc1 (stereo unspecified),-1.4,1.6,-0.3,-4.7,1.1,6.7,/,/,
SMILES,ADAM17 inh,NR2E3 ag-1,proKLK7 act,JMJD2C inh,ADAM10 inh,NR2E3 ag-2,proKLK7 act conf,EDANS-DABCYL int,others
Cc1ccc(OCc2cc(C(=O)N3CCCCCCC3)no2)cc1C,-2.9,3.9,0.1,0.5,5.1,-64.6,/,/,
COc1ccccc1C(=O)/C=C/c1ccc(N2CCCCC2)c([N+](=O)[O-])c1,2.4,-0.6,-0.2,-2.2,-1.7,-38.0,/,/,
COc1ccc(-c2c(C)c3ccc(O)cc3oc2=O)cc1OC,i,3.8,35.8*,-0.5,i,-0.9,68.7*,73.7*,
Cc1c(C(C)(C)O)[nH]c2ccc(C(F)(F)F)cc12,2.3,-0.8,0.4,9.0,3.3,23.6,/,/,
COc1ccc(CCNC(=O)Nc2ccc3c(c2)c(=O)n(C)n3CC=C(C)C)cc1OC,i,/,26.0*,/,i,-32.5,2.7,5.4*,
CCN(CC)C(=O)C1=C(C)N(CCCN2CCCC2=O)C(=O)C(CC(=O)NCCCN(C)C)C1 (stereo unspecified),-7.0,/,-0.1,/,-13.1,-19.3,/,/,
CCOc1ccc(-c2c(C(=O)N/N=C/c3cccs3)nnn2-c2nonc2N)cc1,4.1,2.0,-0.1,20.3,4.8,1.7,/,/,
COC(=O)C1=CN(Cc2ccc(OC)c(OC)c2)C=C(C(=O)OC)C1c1ccc(F)cc1,i,-0.4,-22.1,-4.6,i,-20.4,/,/,
CC(C)=CCn1c2ccc(NC(=O)Nc3ccc(N(C)C)cc3)cc2c(=O)n1C,-64.8,/,13.9*,/,-263.7,-6.3,5.1,6.5*,
O=C(O)CCC(=O)NN1C(=O)c2ccccc2NC1c1ccc(F)cc1 (stereo unspecified),-230.8,1.0,17.4*,4.1,i,-19.0,37.9*,30.6*,EDANS interf=>69.5
CCc1c(C)c2cc(Cl)c(O)c(CN(CC)CC)c2oc1=O,i,-0.2,53.0*,-5.9,i,-25.1,73.3*,83.2*,
Cc1onc(-c2ccccc2Cl)c1C(=O)NC(=S)Nc1ccccc1C(N)=O,-78.6,3.9,12.8*,4.1,-253.7,-16.4,8.0,9.1*,
CSCCC(NS(=O)(=O)Cc1ccccc1)C(=O)NNc1ccccc1 (stereo unspecified),-0.8,/,0.5,/,-8.3,24.8,/,/,
CCOC(=O)NN1C(=O)c2ccccc2NC1c1ccc(OC)c(OC)c1 (stereo unspecified),-234.9,4.0,19.7*,5.2,i,-30.7,25.1*,26.4*,
CCN1C(=O)c2cccc3c(S(=O)(=O)NCc4cccnc4)ccc1c23,-213.2,2.2,53.5*,8.8,i,-9.4,71.2*,78.2*,
Cn1c(-c2cc3ccc(OC(=O)C(C)(C)C)cc3oc2=O)nc2ccccc21,-273.1,0.0,34.4*,0.8,i,-74.8,62.2*,60.0*,

# Compound activity from PubChem.
